Only some compounds are listed: those with a hit (about 3.6% of all), similar ones and a draw of the others.
EBNA-1 inh: blocks EBNA-1 binding to DNA | EBNA-1 DNA binding, fluorescence polarization | inhibition, % at 14.8 µM | actives 0.34% (n = 300,000); in the data active = inhibition above about 28%
GRIN3A LBD mod: NR3A (human) ligand-binding domain modulation. AID 1259313. NR3A LBD differential scanning fluorimetry, Tm shift; 0% = protein alone, 100% = glycine-bound protein. Tm shift relative to glycine control, % at 25 µM. actives 2.5% (n = 340,000);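 active = melting temperature shift of at least 10% of the positive control shift, at one fixed dose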
NS3 helicase inh: HCV NS3 helicase inhibition; NS3 helicase DNA unwinding, Cy5 molecular beacon fluorescence; inhibition, % at 10.9 µM; actives 0.56% (n = 290,000); AID 1800;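 active = inhibition above the mean of all tested compounds plus 3 SD, set per campaign, cut at about 35% in these data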;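 also: 0% = DMSO wells and 100% = thioflavine S control wells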
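Compound dosing – single dose, 10.9 µM nominal final, DMSO 0.8% final · System – NS3 helicase fragment of HCV · Buffer or medium – MOPS pH 6.5, MgCl2, DTT, Tween20, BSA · Signal – Cy5 beacon fluorescence read at start and 1 h · Also added – annealed dual-labelled DNA beacon duplex, ATP-started · Schedule – 1 h at 25 °C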
ZTA DNA inh: blocks Epstein-Barr virus ZTA, an EBNA-1 counter-screen | ZTA-DNA binding, fluorescence polarization | inhibition, % at 11 µM | actives 0.15% (n = 320,000); in the data active = inhibition above about 33%
Target sequence (P03206 whole entry, looked up): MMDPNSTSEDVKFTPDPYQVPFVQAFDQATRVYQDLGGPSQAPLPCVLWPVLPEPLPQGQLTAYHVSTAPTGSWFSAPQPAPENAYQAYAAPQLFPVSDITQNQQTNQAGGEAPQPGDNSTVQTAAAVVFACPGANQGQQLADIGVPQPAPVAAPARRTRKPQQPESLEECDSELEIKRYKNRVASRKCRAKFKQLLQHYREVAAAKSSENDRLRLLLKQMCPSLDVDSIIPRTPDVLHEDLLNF
FGF22 binding: shifts melting point of recombinant human FGF22 | recombinant FGF22 thermal shift, SYPRO orange fluorescence; percent of sucrose octasulfate shift, DMSO zero | activity (Tm shift, normalised), % at 9.99 µM | actives 1.5% (n = 340,000);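 active = mean Tm shift, scaled 0 neutral to 100 positive control, at about 1.3% or above, every replicate too, limit read from the data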
DNA FID counter: fluorescent intercalator displacement, NS3 helicase counter-screen | actives 0.17% (n = 290,000) | DNA fluorescent intercalator displacement, fluorescence | inhibition, % at 7.9 µM; in the data active = inhibition above about 37%;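 also: 0% = vehicle and 100% = reference compound; higher means more ethidium bromide displaced from hairpin DNA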
* hit, by the source's call; nt = not tested or not shown.

SMILES | EBNA-1 inh | GRIN3A LBD mod | NS3 helicase inh | ZTA DNA inh | FGF22 binding | DNA FID counter
COc1ccc2c3c([nH]c2c1)[C@H](CO)N(S(C)(=O)=O)CC31CCN(CC2CC2)CC1 | nt | nt | nt | nt | 0 | nt
CC(C)CCNC(=O)NC(=O)COC(=O)CCN=C1NS(=O)(=O)c2ccccc21 | 4 | 0 | 0 | -1 | 44* | -8
C[C@@H]1CN([C@H](C)CO)C(=O)c2cc(-c3ccncc3)cnc2O[C@@H]1CN(C)C(=O)NC1CCCC1 | nt | nt | nt | nt | 0 | nt
Cn1c(=O)c2cc(NC(=O)NCc3ccc(Cl)cc3Cl)ccc2n1Cc1ccc(F)cc1 | nt | nt | nt | nt | 45* | nt
COc1ccc2c3c(n(C)c2c1)[C@H](CO)NCC31CCN(C(C)=O)CC1 | nt | nt | nt | nt | 0 | nt
CCOC(=O)c1cc(-c2ccccc2C)nn1CC1CC(c2ccc(OC)cc2)=NO1 (stereo not given) | nt | 0 | nt | -10 | 0 | nt
O=C(CCCOc1ccc(Cl)cc1Cl)N/N=C/c1ccco1 | 0 | -5 | -9 | 12 | 0 | -16
Cc1ccc(-c2ccccc2[C@@H]2[C@H](C#N)N(c3ncc(-c4ccccc4)s3)[C@H]2CO)cc1 | nt | nt | nt | nt | 0 | nt
COc1ccccc1CN1CC[C@H]2[C@H](CO)Nc3ccc(-c4ccc(C(=O)N(C)C)cc4)cc3[C@H]21 | nt | nt | nt | nt | 0 | nt
Cc1ccc(C2=NNC(c3cccc(F)c3)S2)cc1 (stereo not given) | -10 | -13 | -5 | 4 | 43 | -3
O=[N+]([O-])c1ccc(NN=Cc2cccc3ccccc23)cc1 | nt | 34* | nt | nt | 0 | nt
COc1ccc(C(=O)CC(=O)Nc2ccc([N+](=O)[O-])cc2)cc1 | -10 | 24* | -7 | 9 | 0 | 11
Cc1cc(N/N=C/c2ccccc2O)nc(N2CCOCC2)n1 | -6 | -8 | -16 | -4 | 0 | -10
CNC[C@@H]1Oc2ccc(NC(=O)CCC(F)(F)F)cc2CC(=O)N([C@H](C)CO)C[C@H]1C | nt | nt | nt | nt | 0 | nt
CCCOc1ccc(C(CC(=O)O)NC(=O)c2sc3ccccc3c2Cl)cc1 (stereo not given) | 0 | 2 | 19 | 7 | 43* | -28
O=C(C[C@@H]1C[C@@H]2c3cc(NC(=O)NC4CCCC4)ccc3O[C@@H]2[C@@H](CO)O1)NCc1cccnc1 | nt | nt | nt | nt | 0 | nt
C[C@@H]1CN([C@@H](C)CO)C(=O)c2cccc(NC(=O)c3ccncc3)c2O[C@H]1CN(C)S(=O)(=O)c1ccc(Cl)cc1 | nt | nt | nt | nt | 0 | nt

Screening results from PubChem.
